# Legend:
# Assay type in all cases: functional
# [1] = test system: Mycoplasmoides pneumoniae; test: Antimicrobial activity against macrolide-susceptible Mycoplasma pneumoniae isolated from pediatric patients with community-acquired pneumonia after 10 to 14 days by microdilution method
# Outline: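 Pediatric CAP nasopharyngeal isolates, cultured in PPLO broth from real-time PCR-positive samples; strain M129 as control. Broth microdilution in PPLO broth: inoculum estimated at 10^5 CFU/ml added 1:10 to serially diluted antibiotic. Incubated aerobically at 37°C for 10–14 days, until the antibiotic-free growth control changed colour. MIC taken as lowest concentration preventing colour change; MIC50/MIC90 and range reported.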
# [2] = test system: Mycoplasmoides pneumoniae; test: Antimicrobial activity against macrolide-resistant Mycoplasma pneumoniae harboring A2063G transition in domain V of 23S rRNA isolated from pediatric patients with community-acquired pneumonia after 10 to 14 days by microdilution method
# Outline: (§1)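 Clinical isolates cultured from PCR-positive pediatric nasopharyngeal samples in PPLO broth; resistance mutation identified by full-length 23S rRNA gene sequencing. Broth microdilution in PPLO broth containing serially diluted antibiotics, inoculum estimated at 10^5 CFU/ml in culture. Incubated aerobically at 37°C for 10 to 14 days until the antibiotic-free control changed colour. MIC was the lowest concentration preventing the colour change. Strain M129 served as control.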
# [3] = test system: Mycoplasmoides pneumoniae; test: Antimicrobial activity against macrolide-resistant Mycoplasma pneumoniae harboring A2064G transition in domain V of 23S rRNA isolated from pediatric patients with community-acquired pneumonia after 10 to 14 days by microdilution method; outline: as §1
SMILES,MIC50 [1] [µg/mL],MIC90 [1] [µg/mL],MIC50 [2] [µg/mL],MIC90 [2] [µg/mL],MIC50 [3] [µg/mL],MIC90 [3] [µg/mL],MIC [3] [µg/mL]
CC[C@H]1OC(=O)[C@H](C)[C@@H](O[C@H]2C[C@@](C)(OC)[C@@H](O)[C@H](C)O2)[C@H](C)[C@@H](O[C@@H]2O[C@H](C)C[C@H](N(C)C)[C@H]2O)[C@](C)(O)C[C@@H](C)CN(C)[C@H](C)[C@@H](O)[C@]1(C)O [AZITHROMYCIN],0.00049,0.00098,32,64,32,64,
CC[C@H]1OC(=O)[C@H](C)[C@@H](O[C@H]2C[C@@](C)(OC)[C@@H](O)[C@H](C)O2)[C@H](C)[C@@H](O[C@@H]2O[C@H](C)C[C@H](N(C)C)[C@H]2O)[C@](C)(OC)C[C@@H](C)C(=O)[C@H](C)[C@@H](O)[C@]1(C)O [CLARITHROMYCIN],0.0039,0.0078,64,> 64,64,64,
CC[C@H]1OC(=O)[C@H](C)[C@@H](O[C@H]2C[C@@](C)(OC)[C@@H](O)[C@H](C)O2)[C@H](C)[C@@H](O[C@@H]2O[C@H](C)C[C@H](N(C)C)[C@H]2O)[C@](C)(O)C[C@@H](C)C(=O)[C@H](C)[C@@H](O)[C@]1(C)O [ERYTHROMYCIN],0.0078,0.0156,64,> 64,> 64,> 64,≥ 64
CO[C@@H]1[C@@H](O[C@@H]2O[C@H](C)[C@@H](O[C@H]3C[C@@](C)(O)[C@@H](OC(=O)CC(C)C)[C@H](C)O3)[C@H](N(C)C)[C@H]2O)[C@@H](CC=O)C[C@@H](C)[C@@H](O)/C=C/C=C/C[C@@H](C)OC(=O)C[C@H]1OC(C)=O [JOSAMYCIN],0.0313,0.0625,8,16,64,> 64,
C[C@H]1COc2c(N3CCN(C)CC3)c(F)cc3c(=O)c(C(=O)O)cn1c23.C[C@H]1COc2c(N3CCN(C)CC3)c(F)cc3c(=O)c(C(=O)O)cn1c23.O [LEVOFLOXACIN],0.5,1,1,1,1,1,
CN(C)c1ccc(O)c2c1C[C@H]1C[C@H]3[C@H](N(C)C)C(O)=C(C(N)=O)C(=O)[C@@]3(O)C(O)=C1C2=O [MINOCYCLINE],0.5,1,0.5,1,0.5,1,
CCCC(=O)O[C@H]1[C@H](C)O[C@@H](O[C@H]2[C@H](N(C)C)[C@@H](O)[C@H](O[C@H]3[C@@H](CC=O)C[C@@H](C)[C@@H](O)/C=C/C=C/C[C@@H](C)OC(=O)C[C@@H](O)[C@@H]3OC)O[C@@H]2C)C[C@@]1(C)OC(=O)CC [ROKITAMYCIN],0.0156,0.0156,0.125,0.25,16,16,
CC[C@H]1OC(=O)[C@H](C)C(=O)[C@H](C)[C@@H](O[C@@H]2O[C@H](C)C[C@H](N(C)C)[C@H]2O)[C@](C)(OC)C[C@@H](C)C(=O)[C@H](C)[C@H]2N(CCCCn3cnc(-c4cccnc4)c3)C(=O)O[C@]12C [TELITHROMYCIN],0.00098,0.00195,32,64,4,16,

# From ChEMBL document CHEMBL1151455, “Increased macrolide resistance of Mycoplasma pneumoniae in pediatric patients with community-acquired pneumonia” (2008)
